Experiments:
Human alphaherpesvirus 1 [1] = experiment: Ability to reduce plaque formation of herpes simplex virus type 1 (HSV-1) by 50% in human embryonic lung fibroblast (HELF) cell cultures; type: functional; details: Human alphaherpesvirus 1, HELF; read-out: ID50 (the source's name)
In short: (§1)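 HELF confluent monolayers infected 1 h at 37 °C (about 50–100 plaques per bottle) with HSV-1 clinical isolate strain 77 or TK-deficient HSV-1 B 2006. Then 0.5% w/v methocel overlay with 10% fetal calf serum plus compound, 3 days at 37 °C. Neutral red staining; ID50 in µmol/L read graphically as 50% plaque-number reduction.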

[2] = Minimum concentration not causing a microscopically detectable cytotoxic alteration of normal human embryonic lung fibroblast (HELF) morphology
In short: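 Semiconfluent HELF monolayers, 24 h post-seeding, exposed 3 days at 37 °C to compound up to 1 mmol/L. Microscopic comparison with untreated controls; toxicity signs were cell detachment, monolayer destruction, or cells remaining semiconfluent. Value is the lowest concentration showing no detectable morphological alteration.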

Human alphaherpesvirus 2 = experiment: Ability to reduce plaque formation of herpes simplex virus type 2 (HSV-2) by 50% in human embryonic lung fibroblast (HELF) cell cultures; type: functional; details: Human alphaherpesvirus 2, HELF; read-out: ID50 (the source's name)
In short: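 Clinical isolate HSV-2 strain 74 adsorbed 1 h at 37 °C onto confluent HELF monolayers, aiming at 50–100 plaques per bottle. Compound added in methocel (0.5% w/v) overlay containing 10% FCS; 2 days at 37 °C. Plaques visualised with neutral red. ID50 in µmol/L determined graphically as the concentration halving plaque counts.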

[3] = Inhibitory dose for HELF cell proliferation during 3-day treatment period; type: functional; details: Homo sapiens, 72 h, read-out: ID50 (the source's name)
Human alphaherpesvirus 1 [4] = experiment: Ability to reduce plaque formation of TK deficient herpes simplex virus type 1(HSV-1) by 50% in human embryonic lung fibroblast (HELF) cell cultures; type: functional; details: Human alphaherpesvirus 1, HELF; read-out: ID50 (the source's name); in short: as §1
Human betaherpesvirus 5 = experiment: Ability to reduce plaque formation of human cytomegalovirus (HCMV) by 50% in human embryonic lung fibroblast (HELF) cell cultures; type: functional; details: Human betaherpesvirus 5, HELF; read-out: ID50 (the source's name)
In short: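 Plaque reduction in HELF cells with laboratory HCMV strain Davis, plaques scored 8–12 days post-infection. ID50 is the concentration cutting plaque formation by 50%.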

Human alphaherpesvirus 3 = experiment: Ability to reduce plaque formation of varicella zoster virus (VZV) by 50% in human embryonic lung fibroblast (HELF) cell cultures; type: functional; details: Human alphaherpesvirus 3, HELF; read-out: ID50 (the source's name)
In short: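 Fresh clinical VZV isolate, strain 3/S.H., in HELF cells. Plaques counted 5–6 days post-infection. ID50 is the concentration reducing plaque formation by 50%.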

SMILES	IC50 (Human alphaherpesvirus 1 [1]) [µM]	Toxicity [2] [µM]	IC50 (Human alphaherpesvirus 2) [µM]	IC50 [3] [µM]	IC50 (Human alphaherpesvirus 1 [4]) [µM]	IC50 (Human betaherpesvirus 5) [µM]	IC50 (Human alphaherpesvirus 3) [µM]
O=c1[nH]c(=O)n([C@@H]2O[C@H](CO)[C@@H](O)[C@@H]2O)cc1Br	1.35	> 1000	7.9				
O=c1nc(OC(F)F)c(Br)cn1[C@@H]1O[C@H](CO)[C@@H](O)[C@H]1O	> 250	> 250	> 250				
O=c1[nH]c(=O)n([C@@H]2O[C@H](CO)[C@@H](O)[C@H]2O)cc1/C=C/Br	0.115		49	> 1000			
O=c1[nH]c(=O)n([C@H]2C[C@H](O)[C@@H](CO)O2)cc1Br [BROXURIDINE]	0.8	> 1000	1.4				
O=c1nc(OC(F)F)c(F)cn1[C@@H]1O[C@H](CO)[C@@H](O)[C@@H]1O	110	> 500	300				
O=c1[nH]c(=O)n([C@H]2C[C@H](O)[C@@H](CO)O2)cc1/C=C/Br [BRIVUDINE]	0.05		27	170			
CCc1cn([C@H]2C[C@H](O)[C@@H](CO)O2)c(=O)nc1OC(F)F	> 1000	> 1000	> 1000				
O=c1nc(OC(F)F)c(Br)cn1[C@@H]1O[C@H](CO)[C@@H](O)[C@@H]1O	3.6	> 1000	17.6				
Cc1cn(C2O[C@H](CO)[C@@H](O)[C@@H]2O)c(=O)nc1OC(F)F (some centres not stated)	0.8	> 1000	3		> 500	> 500	1
O=c1[nH]c(=O)n(C2O[C@H](CO)[C@@H](O)[C@@H]2O)cc1I (some centres not stated)	51	> 500	70				
CCc1cn([C@H]2C[C@H](O)[C@@H](CO)O2)c(=O)[nH]c1=O [EDOXUDINE]	10	> 1000	14.5				
O=c1nc(OC(F)F)c(/C=C/Br)cn1C1O[C@H](CO)[C@@H](O)[C@@H]1O (some centres not stated)	1.1	> 500	> 500				
O=c1nc(OC(F)F)c(Br)cn1[C@H]1C[C@H](O)[C@@H](CO)O1	130	> 500	> 500				
O=c1nc(OC(F)F)c(I)cn1[C@@H]1O[C@H](CO)[C@@H](O)[C@@H]1O	29	> 1000	82				
Cc1cn([C@@H]2O[C@H](CO)[C@@H](O)[C@@H]2O)c(=O)[nH]c1=O	0.64	> 1000	1.65		> 500	> 500	0.53
O=c1nc(OC(F)F)c(I)cn1[C@@H]1O[C@H](CO)[C@@H](O)[C@H]1O	> 500	> 500	> 500				
O=c1nc(OC(F)F)c(F)cn1[C@@H]1O[C@H](CO)[C@@H](O)[C@H]1O	500	> 500	> 500				
CCc1cn(C2O[C@H](CO)[C@@H](O)[C@@H]2O)c(=O)nc1OC(F)F (some centres not stated)	27	> 500	210				
Nc1nc2c(ncn2COCCO)c(=O)[nH]1 [ACYCLOVIR]	0.48		1.6	360			
Cc1cn([C@H]2C[C@H](O)[C@@H](CO)O2)c(=O)nc1OC(F)F	> 1000	> 1000	> 1000				
O=c1nc(OC(F)F)ccn1[C@@H]1O[C@H](CO)[C@@H](O)[C@@H]1O	430	> 1000	> 1000				
O=c1nc(OC(F)F)ccn1[C@@H]1O[C@H](CO)[C@@H](O)[C@H]1O	> 1000	> 1000	> 1000				

Source: ChEMBL document CHEMBL1124232, “Synthesis and biological activities of 4-O-(difluoromethyl)-5-substituted-uracil nucleoside analogues” (J Med Chem, 1988)
